This note sets out measurements from ChEMBL document CHEMBL2429818, “Recognition of HIV-TAR RNA using neomycin-benzimidazole conjugates” (Bioorg Med Chem Lett, 2013).

Calls of active or inactive are those of the source. The rule behind the calls is not given here.

Assay [1] deals with Nucleic Acid. The experiment in a line: Displacement of fluorescein and rhodamine-labeled TAT peptide from HIV TAR RNA by FRET assay. It counts as nucleic-acid assay, Human immunodeficiency virus. Summed up:
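Tat peptide carrying fluorescein/rhodamine FRET pair mixed 1:1 with TAR RNA (100 nM each) in 50 mM Tris, 20 mM KCl, pH 7.4. Complex titrated with ligand until fluorescence stopped changing; displacement read as loss of fluorescein emission. Isotherm fitted to a dose-response curve to give IC50, the level displacing 50% of bound peptide.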

For assay [2], the system named is Nucleic Acid. Nature of the assay: Thermal stabilization of HIV TAR RNA assessed as change in melting temperature at 1:1 ligand to RNA ratio by UV-vis spectrophotometric analysis. The settings on record: Human immunodeficiency virus. Format: nucleic-acid assay.
Assay [3] addresses Nucleic Acid. Nature of the assay: Displacement of ethidium bromide from HIV TAR RNA by fluorescent intercalator displacement assay. It counts as nucleic-acid assay, Human immunodeficiency virus. Summed up:
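TAR RNA prebound with ethidium bromide, then titrated successively with ligand to displace the intercalator. The resulting binding isotherm was analysed for DC50, the ligand concentration displacing 50% of bound dye.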

Assay [4] concerns Nucleic Acid. The experiment in a line: Binding affinity to HIV TAR RNA at 1.6 equiv after 5 mins by circular dichroism analysis. It counts as nucleic-acid assay. The settings on record: Human immunodeficiency virus. The procedure, abridged:
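TAR RNA titrated serially with ligand in small increments; after each addition the complex was stirred and equilibrated 5 min before recording the CD spectrum (average of three scans). Buffer 10 mM sodium cacodylate, 0.5 mM EDTA, 100 mM KCl, pH 6.8, at 20 °C.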

The nature of assay [5]: Displacement of fluorescein-labeled REV peptide from HIV RRE RNA after 1 hr by fluorescence polarization assay. More on the design: species or system Human immunodeficiency virus.

Take `NC[C@@H]1O[C@H](O[C@H]2[C@@H](O)[C@H](O[C@@H]3[C@@H](O)[C@H](N)C[C@H](N)[C@H]3O[C@H]3O[C@H](CN)[C@@H](O)[C@H](O)[C@H]3N)O[C@@H]2CO)[C@H](N)[C@@H](O)[C@@H]1O` [FRAMYCETIN]: the IC50 on Nucleic Acid [1] is 1470 nM. Also, the ΔTm in the assay on Nucleic Acid [2] amounted to 2 °C.
Consider `CN1CCN(c2ccc3nc(-c4ccc(OCc5cn(CCCCCCCCCCn6cc(CCCCc7cn(C[C@H]8O[C@@H](O[C@@H]9[C@@H](O)[C@H](N)C[C@H](N)[C@H]9O[C@H]9O[C@H](CN)[C@@H](O)[C@H](O)[C@H]9N)[C@H](O)[C@@H]8O[C@H]8O[C@@H](CN)[C@@H](O)[C@H](O)[C@H]8N)nn7)nn6)nn5)cc4)[nH]c3c2)CC1`, for which, on Nucleic Acid [3], the DC50 came out at 180 nM. The concentration for half-maximal inhibition (IC50) at Nucleic Acid [1] is 1380 nM. Besides, the shift in melting temperature (ΔTm) in the assay on Nucleic Acid [2] was 4 °C.
On to `CN1CCN(c2ccc3nc(-c4ccc(OCCn5cc(CCc6cn(C[C@H]7O[C@@H](O[C@@H]8[C@@H](O)[C@H](N)C[C@H](N)[C@H]8O[C@H]8O[C@H](CN)[C@@H](O)[C@H](O)[C@H]8N)[C@H](O)[C@@H]7O[C@H]7O[C@@H](CN)[C@@H](O)[C@H](O)[C@H]7N)nn6)nn5)cc4)[nH]c3c2)CC1`, for which the DC50 on Nucleic Acid [3] was 83 nM. At Nucleic Acid [1], this compound gave an IC50 of 337 nM. Moreover, in the assay with Nucleic Acid [2], the ΔTm stood at 3.4 °C.
As for `C#CCOc1ccc(-c2nc3ccc(N4CCN(C)CC4)cc3[nH]2)cc1`, in the assay with Nucleic Acid [2], the ΔTm turned out to be 1 °C.
Regarding `CN1CCN(c2ccc3nc(-c4ccc(OCc5cn(C[C@H]6O[C@@H](O[C@@H]7[C@@H](O)[C@H](N)C[C@H](N)[C@H]7O[C@H]7O[C@H](CN)[C@@H](O)[C@H](O)[C@H]7N)[C@H](O)[C@@H]6O[C@H]6O[C@@H](CN)[C@@H](O)[C@H](O)[C@H]6N)nn5)cc4)[nH]c3c2)CC1`, the DC50 at Nucleic Acid [3] was 33 nM. In addition, the outcome in the assay on Nucleic Acid [4] was Active. For the same compound, the IC50 in assay [5] is 768 nM; at Nucleic Acid [1], 272 nM. Besides, the ΔTm in the assay on Nucleic Acid [2] stood at 5.6 °C.
The compound `CN1CCN(c2ccc3nc(-c4ccc(OCCn5cc(COCc6cn(C[C@H]7O[C@@H](O[C@@H]8[C@@H](O)[C@H](N)C[C@H](N)[C@H]8O[C@H]8O[C@H](CN)[C@@H](O)[C@H](O)[C@H]8N)[C@H](O)[C@@H]7O[C@H]7O[C@@H](CN)[C@@H](O)[C@H](O)[C@H]7N)nn6)nn5)cc4)[nH]c3c2)CC1` yielded a DC50 on Nucleic Acid [3] of 78 nM. Further, the half-maximal inhibitory concentration (IC50) at Nucleic Acid [1] worked out at 1280 nM. The ΔTm in the assay on Nucleic Acid [2] was found to be 3 °C.
Taken in the same sequence, the figures for `CN1CCN(c2ccc3nc(-c4ccc(OCc5cn(Cn6cc(CCCCc7cn(C[C@H]8O[C@@H](O[C@@H]9[C@@H](O)[C@H](N)C[C@H](N)[C@H]9O[C@H]9O[C@H](CN)[C@@H](O)[C@H](O)[C@H]9N)[C@H](O)[C@@H]8O[C@H]8O[C@@H](CN)[C@@H](O)[C@H](O)[C@H]8N)nn7)nn6)nn5)cc4)[nH]c3c2)CC1` were 184 nM, 411 nM and 2.5 °C.
With `CN1CCN(c2ccc3nc(-c4ccc(OCc5cn(CCCCCCn6cc(CCCCc7cn(C[C@H]8O[C@@H](O[C@@H]9[C@@H](O)[C@H](N)C[C@H](N)[C@H]9O[C@H]9O[C@H](CN)[C@@H](O)[C@H](O)[C@H]9N)[C@H](O)[C@@H]8O[C@H]8O[C@@H](CN)[C@@H](O)[C@H](O)[C@H]8N)nn7)nn6)nn5)cc4)[nH]c3c2)CC1`, the DC50 on Nucleic Acid [3] came out at 200 nM. This compound also gave a concentration for half-maximal inhibition (IC50) at Nucleic Acid [1] of 1370 nM. The ΔTm with Nucleic Acid [2] worked out at 3.8 °C.
Taken in the same sequence, the figures for `CN1CCN(c2ccc3nc(-c4ccc(OCCn5cc(-c6ccc(-c7cn(C[C@H]8O[C@@H](O[C@@H]9[C@@H](O)[C@H](N)C[C@H](N)[C@H]9O[C@H]9O[C@H](CN)[C@@H](O)[C@H](O)[C@H]9N)[C@H](O)[C@@H]8O[C@H]8O[C@@H](CN)[C@@H](O)[C@H](O)[C@H]8N)nn7)cc6)nn5)cc4)[nH]c3c2)CC1` were 180 nM, 379 nM and 3 °C.
On to `CN1CCN(c2ccc3nc(-c4ccc(OCCn5cc(CCCCCCc6cn(C[C@H]7O[C@@H](O[C@@H]8[C@@H](O)[C@H](N)C[C@H](N)[C@H]8O[C@H]8O[C@H](CN)[C@@H](O)[C@H](O)[C@H]8N)[C@H](O)[C@@H]7O[C@H]7O[C@@H](CN)[C@@H](O)[C@H](O)[C@H]7N)nn6)nn5)cc4)[nH]c3c2)CC1`, for which the DC50 at Nucleic Acid [3] was 81 nM. The same compound gave a concentration for half-maximal inhibition (IC50) at Nucleic Acid [1] of 949 nM. For the same compound, in the assay on Nucleic Acid [2], the ΔTm is 5.4 °C.
In the case of `CN1CCN(c2ccc3nc(-c4ccc(OCCn5cc(CCCc6cn(C[C@H]7O[C@@H](O[C@@H]8[C@@H](O)[C@H](N)C[C@H](N)[C@H]8O[C@H]8O[C@H](CN)[C@@H](O)[C@H](O)[C@H]8N)[C@H](O)[C@@H]7O[C@H]7O[C@@H](CN)[C@@H](O)[C@H](O)[C@H]7N)nn6)nn5)cc4)[nH]c3c2)CC1`, the DC50 on Nucleic Acid [3] was 140 nM. The same compound displayed an IC50 on Nucleic Acid [1] of 507 nM. Moreover, the ΔTm in the assay with Nucleic Acid [2] is 4.1 °C.
In turn, `CN1CCN(c2ccc3nc(-c4ccc(OCc5cn(CCCCCn6cc(CCCCc7cn(C[C@H]8O[C@@H](O[C@@H]9[C@@H](O)[C@H](N)C[C@H](N)[C@H]9O[C@H]9O[C@H](CN)[C@@H](O)[C@H](O)[C@H]9N)[C@H](O)[C@@H]8O[C@H]8O[C@@H](CN)[C@@H](O)[C@H](O)[C@H]8N)nn7)nn6)nn5)cc4)[nH]c3c2)CC1` had a DC50 at Nucleic Acid [3] of 150 nM. Further, on Nucleic Acid [1], the IC50 came out at 851 nM. Moreover, in the assay on Nucleic Acid [2], the ΔTm was 2.1 °C.
